Assay results published in ChEMBL document CHEMBL1144663, “1-Aryl-tetrahydroisoquinoline analogs as active anti-HIV agents in vitro” (Bioorg Med Chem Lett, 2008).
Converted amounts (≈) assume the structure as drawn.

Tests used:
[1] = Cytotoxicity against human C8166 cells after 72 hrs by MTT method; format: cell-based
Summary of the method: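 Supernatant discarded, MTT (5 mg/mL in PBS) added for 4 h, formazan dissolved in 50% DMF–20% SDS, absorbance 595/630 nm. CC50 (50% reduction of viable cells) taken from dose–response curve.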

[2] = test system: Human immunodeficiency virus 1; assay: Antiviral activity against HIV1 3B in C8166 cells by syncytium reduction assay; format: functional, organism-based; settings: Human immunodeficiency virus 1, 3B
Summary of the method: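 C8166 cells (4 × 10⁵/mL) exposed to serial compound concentrations and infected with HIV-1 IIIB at MOI 0.06; zidovudine positive control. After 3 days of culture, syncytia counted per well by inverted microscopy; percent inhibition versus infected untreated control; EC50 is concentration protecting cells from viral cytopathogenicity by 50%.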

[3] = Selectivity index, ratio of CC50 for C8166 cells to EC50 for HIV1 3B; format: functional
Summary of the method: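 Ratio of CC50 (MTT, uninfected C8166, 72 h) to EC50 (syncytium reduction, HIV-1 IIIB-infected C8166, MOI 0.06, 3 days), both determined in this work.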

[4] = biological target: Human immunodeficiency virus type 1 reverse transcriptase (Human immunodeficiency virus 1) (UniProt Q72547); assay: Inhibition of HIV1 recombinant reverse transcriptase at 210 ug/ml
[5] = test system: Human immunodeficiency virus; assay: Inhibition of HIV replication in H9 cells; format: functional, organism-based; settings: Human immunodeficiency virus 1, H9
[6] = biological target: Human immunodeficiency virus type 1 reverse transcriptase (Human immunodeficiency virus 1) (UniProt Q72547); assay: Inhibition of HIV1 recombinant reverse transcriptase at 200 ug/ml

Row | SMILES | CC50 at 72 h [1] [µM] | EC50 [2] [µM] | Ratio CC50/EC50 [3] | Inhibition [4] [%] | EC50 [5] [µg/mL] | Inhibition [6] [%]
1 | Oc1cc2c(cc1O)C(c1ccccc1)NCC2 (centres undefined) | > 830 | 67.3 | >12 | – | – | –
2 | Oc1cc2c(cc1O)C(c1ccccc1F)NCC2 (centres undefined) | > 772 | 58.4 | >13 | – | – | –
3 | CC1NCCc2ccc(O)c(O)c21 (centres undefined) | – | – | – | 48 | – | –
4 | Oc1cc2c(cc1O)C(c1ccccn1)NCC2 (centres undefined) | > 826 | 48.4 | >11 | – | – | –
5 | COc1cc2c(cc1OC)C(c1cccc(Cl)c1)NCC2 (centres undefined) | 184 | 31.8 | 5.9 | – | – | –
6 | CC1NCCc2cc(O)c(O)cc21 (centres undefined) | – | – | – | – | 0.117 (≈ 0.653 µM) | –
7 | Oc1cc2c(cc1O)C(c1ccc3ccccc3c1)NCC2 (centres undefined) | > 687 | 5.3 | >130 | – | – | 30
8 | COc1cc2c(cc1OC)C(c1ccccc1OC)NCC2 (centres undefined) | 555 | 45.9 | 12 | – | – | –
9 | Oc1cc2c(cc1O)C(c1ccco1)NCC2 (centres undefined) | > 866 | 61.7 | >14 | – | – | –
10 | COc1cc2c(cc1OC)C(c1ccc(Br)cc1)NCC2 (centres undefined) | 37.9 | 16.9 | 2.2 | – | – | –
11 | Oc1cc2c(cc1O)C(c1cccc3ccccc13)NCC2 (centres undefined) | 47.4 | 33.2 | 1.9 | – | – | –
12 | COc1cc2c(cc1OC)C(c1ccc(C)cc1)NCC2 (centres undefined) | 281 | 67.3 | 4.2 | – | – | –
13 | COc1ccc(C2NCCc3cc(OC)c(OC)cc32)cc1 (centres undefined) | 312 | 127 | 2.5 | – | – | –
14 | COc1cc2c(cc1OC)C(c1ccccc1)NCC2 (centres undefined) | 294 | 120 | 2.4 | – | – | –
15 | Oc1cc2c(cc1O)C(c1ccc(C(F)(F)F)cc1)NCC2 (centres undefined) | 42.3 | 27.6 | 1.5 | – | – | –
16 | COc1ccc(C2NCCc3cc(OC)c(OC)cc32)c(OC)c1 (centres undefined) | 227 | 43.8 | 5.2 | – | – | –
17 | Cc1ccc(C2NCCc3cc(O)c(O)cc32)cc1 (centres undefined) | > 784 | 8.2 | >95 | – | – | 28
18 | COc1cc2c(cc1OC)C(c1ccco1)NCC2 (centres undefined) | 572 | 152 | 3.8 | – | – | –
19 | COc1cc2c(cc1OC)C(c1ccccc1C)NCC2 (centres undefined) | 197 | 42.5 | 4.6 | – | – | –
20 | COc1cc2c(cc1O)[C@@H](Cc1ccc(O)cc1)NCC2 | – | – | – | – | 0.8 (≈ 2.8 µM) | –

Row | SMILES | CC50 at 72 h [1] [µM] | EC50 [2] [µM] | Ratio CC50/EC50 [3] | Inhibition [4] [%] | EC50 [5] [µg/mL] | Inhibition [6] [%]
21 | Oc1cc2c(cc1O)C(c1cccc(Cl)c1)NCC2 (centres undefined) | > 727 | 4.6 | >159 | – | – | 20
22 | COc1cc2c(cc1OC)C(c1ccccc1Br)NCC2 (centres undefined) | 89 | 31.3 | 2.8 | – | – | –
23 | COc1ccccc1C1NCCc2cc(O)c(O)cc21 (centres undefined) | > 738 | 42.2 | >18 | – | – | –
24 | Oc1cc2c(cc1O)C(c1ccccc1Br)NCC2 (centres undefined) | > 625 | 23.7 | >26 | – | – | –
25 | Oc1cc2c(cc1O)C(c1ccccc1Cl)NCC2 (centres undefined) | > 727 | 51.8 | >14 | – | – | –
26 | N#Cc1ccc(C2NCCc3cc(O)c(O)cc32)cc1 (centres undefined) | > 752 | 53.7 | >14 | – | – | –
27 | COc1cc2c(cc1OC)C(c1ccc3ccccc3c1)NCC2 (centres undefined) | 54.6 | 6.9 | 7.9 | – | – | –
28 | COc1ccc(C2NCCc3cc(O)c(O)cc32)cc1 (centres undefined) | > 738 | 34.1 | >22 | – | – | –
29 | COc1cc2c(cc1OC)C(c1cccc3ccccc13)NCC2 (centres undefined) | 64.8 | 22.6 | 2.9 | – | – | –
30 | Oc1cc2c(cc1O)C(c1ccc(Br)cc1)NCC2 (centres undefined) | > 625 | 36.2 | >18 | – | – | –
31 | COc1cc2c(cc1OC)C(c1ccccc1Cl)NCC2 (centres undefined) | 249 | 58.4 | 4.3 | – | – | –
32 | Oc1cc2c(cc1O)C(c1cccc(Br)c1)NCC2 (centres undefined) | > 625 | 53.5 | >12 | – | – | –
33 | COc1ccc(C2NCCc3cc(O)c(O)cc32)c(OC)c1 (centres undefined) | > 664 | 46.5 | >14 | – | – | –
34 | COc1cc2c(cc1OC)C(c1cccc(Br)c1)NCC2 (centres undefined) | 107 | 43.5 | 2.4 | – | – | –
35 | Cc1ccccc1C1NCCc2cc(O)c(O)cc21 (centres undefined) | > 784 | 61.9 | >13 | – | – | –
36 | Cc1cn([C@H]2C[C@H](N=[N+]=[N-])[C@@H](CO)O2)c(=O)[nH]c1=O [ZIDOVUDINE] | > 749 | 0.011 | >68091 | – | – | –
37 | COc1cc2c(cc1OC)C(c1ccccn1)NCC2 (centres undefined) | 444 | 171 | 2.8 | – | – | –
38 | COc1cc2c(cc1OC)C(c1ccc(C(F)(F)F)cc1)NCC2 (centres undefined) | 30.9 | 27.8 | <1 | – | – | –
39 | COc1cc2c(cc1OC)C(c1ccccc1F)NCC2 (centres undefined) | 175 | 69 | 2.8 | – | – | –
